Experimental data taken from paper PMC8553955 (Plant Communications, 2021).

Legend:
Phelipanche ramosa seeds [1] = assay: Germination stimulation activity assay on P. ramosa seeds; conditions: in vivo
[2] = system: A. thaliana htl-3/p35S::GFP-PrKAI2d3 seeds; assay: Arabidopsis germination assay, htl-3 complemented with PrKAI2d3; format: in vivo, Arabidopsis thaliana; conditions: Arabidopsis Col-0, htl-3 and the three p35S::GFP-PrKAI2d3 complemented lines; data not shown
In short: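 After-ripened (≥6 weeks), surface-sterilized seeds were suspended in 1 mM HEPES pH 7.5 at 10 mg/mL and dispensed at about 20–25 seeds per well. Stimulant (GR24 isomers) or DMSO control was added. Plates were incubated either 5 days at 25°C in darkness or, for thermo-inhibition, 7 days at 32–34°C under constant light (10 μmol m−2 s−1). Germination was scored as radicle protrusion. Groups were compared by Kruskal–Wallis.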

PrKAI2d3 [3] = assay: Thermostability of PrKAI2d3 by nanoDSF; format: binding, Phelipanche ramosa; conditions: PrKAI2d3 at 10 μM, ligands at 100 μM
In short: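 Protein at about 10 μM in PBS (100 mM phosphate pH 6.8, 150 mM NaCl) was mixed with ligand or no ligand. Intrinsic fluorescence (350/330 nm ratio) was recorded over a 1°C/min temperature ramp at 55% excitation. Apparent Tm was taken from the first derivative of the ratio curve.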

Phelipanche ramosa seeds [4] = assay: Inhibition of P. ramosa germination stimulation induced by GR24 or 2-PEITC; format: in vivo
In short: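 Seeds from a genetic-group-1 population were surface-sterilized and conditioned in darkness at 21°C. Germination was stimulated with 10 nM (±)-GR24 or 100 nM 2-PEITC in the presence of test compound. Maximum inhibition and IC50 were derived from the response.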

Striga hermonthica seeds = assay: Germination stimulation activity assay on S. hermonthica seeds; format: in vivo
In short: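 Surface-sterilized seeds were conditioned in darkness at 30°C. Compounds were dissolved at 10 mM in DMSO, serially diluted in water/DMSO 9:1, and applied at 10−13 to 10−6 M (final water/DMSO 99:1). Controls were 1% DMSO (negative) and 1 μM (±)-GR24 (positive). Germination was expressed relative to the positive control in each assay, with at least three repeats. EC50 came from a four-parameter logistic fit.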

[5] = system: A. thaliana htl-3/ShHTL7 seeds; assay: Arabidopsis germination assay, htl-3 expressing ShHTL7; format: in vivo
[6] = system: pea (Pisum sativum) shoot branching; assay: Pea shoot branching assay; format: in vivo; conditions: direct injection in the stem, 100 μM, rms1-10
rice (Oryza sativa) = conditions: high concentration (50 μM); ref Nakamura et al., 2013; cited from earlier work
PrKAI2d3 [7] = assay: Enzymatic assays with profluorescent probes and p-nitrophenyl acetate; format: biochemical, Phelipanche ramosa

S=C=NCCc1ccccc1 [2-PEITC, phenethyl isothiocyanate]
Seeds of P. ramosa fold less sensitive than to (±)-GR24 (Phelipanche ramosa seeds [1]): approximately 10 000 fold
sensitivity of germination in words [2]: insensitive
apparent melting temperature (Tm) (PrKAI2d3 [3]): 45.1 °C

CC1=CC(=O)CC(C)(C)[C@@]1(O)/C=C/C(C)=C\C(=O)O [ABA, abscisic acid]
IC50 (Phelipanche ramosa seeds [4]; 2-PEITC (100 nM)): 34 nM
IC50 (Phelipanche ramosa seeds [4]; GR24 (10 nM)): 100 nM

CC1=CC(O)OC1=O [D-OH, 4-Hydroxy-2-methylbut-2-en-4-olide]
EC50 (Striga hermonthica seeds): 1200 nM
EC50 [5]: 3.1 µM
effect on branching control in pea, in words [6]: no effect on branching control
bioactivity in rice, in words (rice (Oryza sativa)): bioactive

CC(=O)Oc1ccc([N+](=O)[O-])cc1 [p-NPA, para-nitrophenyl acetate]
PrKAI2d3 hydrolase activity with generic substrate, in words (PrKAI2d3 [7]): no hydrolytic activity was detected
